According to ChEMBL document CHEMBL1124245, “Investigation of the structural parameters involved in the mu and delta opioid receptor discrimination of linear enkephalin-related peptides” (J Med Chem, 1988):
Numbered stars: 1 amine (or outer) side, 2 acyl side, 3 side chain; on linkers, the order of the positions; unused ones are H or OH. Square brackets hold non-standard residues; d marks the D form. Peptide text beside a SMILES is read from it. X1 = CC[C@H](O)[C@H](N[*:1])C(=O)[*:2]; azaGly = NNC(=O)O

Assays:
[1] = target: Opioid receptors; mu & delta (Homo sapiens, UniProt P41143+P35372); test: Inhibition of electrically evoked contraction of guinea pig ileum (myenteric plexus;longitudinal muscle)[agonist action at mu 1 opioid receptors) and inhibition of electrically evoked contraction of mouse vas deferens (agonist action at delta 1 opioid receptor); format: functional, tissue-based
[2] = target: T1, Delta-type opioid receptor (Rattus norvegicus, UniProt P33533); test: Inhibition of [3H]DSLET binding to delta 1 opioid receptors in rat brain membranes; format: cell membranes
T1 sequence (P33533 whole entry): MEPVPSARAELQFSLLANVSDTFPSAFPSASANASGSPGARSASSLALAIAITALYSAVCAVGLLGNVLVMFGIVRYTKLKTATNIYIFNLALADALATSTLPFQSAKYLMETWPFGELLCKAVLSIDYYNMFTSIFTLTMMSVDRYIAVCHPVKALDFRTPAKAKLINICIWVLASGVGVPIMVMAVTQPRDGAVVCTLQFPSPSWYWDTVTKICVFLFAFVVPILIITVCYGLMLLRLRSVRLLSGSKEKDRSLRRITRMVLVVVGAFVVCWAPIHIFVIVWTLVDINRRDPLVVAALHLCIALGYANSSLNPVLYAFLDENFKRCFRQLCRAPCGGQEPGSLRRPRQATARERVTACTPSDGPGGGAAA

Mu-type opioid receptor [3] = target: Mu-type opioid receptor (Cavia porcellus, UniProt P97266); test: Inhibition of electrically evoked contraction of guinea pig ileum (myenteric plexus:longitudinal muscle preparation) by agonist action at mu 1 opioid receptors; format: functional, tissue-based
Sequence of Mu-type opioid receptor (Cavia porcellus, UniProt P97266) (P97266 whole entry): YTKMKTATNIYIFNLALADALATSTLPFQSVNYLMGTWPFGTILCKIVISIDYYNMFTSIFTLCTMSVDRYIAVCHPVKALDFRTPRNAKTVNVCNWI
Summary of the method: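 Electrically stimulated guinea pig ileum twitch. IC50 for half-maximal inhibition taken from six to eight log dose-response curves, six concentrations each. [Met]enkephalin IC50 measured on the same preparation. Agonist IC50 multiplied by the mean [Met]enkephalin IC50 divided by that assay's [Met]enkephalin IC50.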

Mu-type opioid receptor [4] = target: Mu-type opioid receptor (Rattus norvegicus, UniProt P33535); test: Inhibition of [3H]DAGO binding to mu 1 opioid receptor in rat brain membranes; format: cell membranes
Sequence of Mu-type opioid receptor (Rattus norvegicus, UniProt P33535) (P33535 whole entry): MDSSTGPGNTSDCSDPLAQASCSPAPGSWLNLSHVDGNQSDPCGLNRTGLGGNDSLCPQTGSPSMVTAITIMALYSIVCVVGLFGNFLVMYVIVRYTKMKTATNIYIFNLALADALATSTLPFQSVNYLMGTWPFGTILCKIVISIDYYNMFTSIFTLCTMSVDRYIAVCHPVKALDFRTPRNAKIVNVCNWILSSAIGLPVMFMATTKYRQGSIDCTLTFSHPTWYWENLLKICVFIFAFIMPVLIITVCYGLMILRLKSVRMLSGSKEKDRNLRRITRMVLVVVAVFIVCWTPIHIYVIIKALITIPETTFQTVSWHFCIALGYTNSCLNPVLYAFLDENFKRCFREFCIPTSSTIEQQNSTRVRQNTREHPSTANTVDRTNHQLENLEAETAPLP
Summary of the method: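 Rat brain membranes, 0.6–0.7 mg protein, in 50 mM Tris-HCl pH 7.4 with 1 nM [3H]DAGO. Incubated 40 min at 35 °C, then filtered and washed with cold buffer. Bound radioactivity counted by scintillation. Nonspecific binding taken with 10 µM levorphanol, triplicates. Nine unlabeled-ligand concentrations, Hill-plot fit, Ki by Cheng-Prusoff. Three to six independent determinations.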

Mus musculus [5] = organism: Mus musculus; test: Inhibitory activity after protection from beta-CNS-induced inactivation in MVD; format: functional
Mus musculus [6] = test: Analgesic potency in mice after icv injection and 10 min before exposing to hot plate; format: functional
Summary of the method: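 Albino mice, 24–28 g, given drug icv by hand (10 µL, modified 30-gauge needle). Jump latency timed on a 55 ± 0.2 °C hot plate 10 min later, experimenter blind. Cut-off 180 s = 100% analgesia. Percent analgesia = (Tt−Tc)/(180 s−Tc). 10 mice per point. AD50 and 95% confidence limits by Litchfield–Wilcoxon.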

Mus musculus [7] = organism: Mus musculus; test: Inhibitory activity before protection from beta-CNS-induced inactivation in MVD; format: functional
[8] = target: T1, Delta-type opioid receptor; test: Ability to inhibit the binding of [3H]DSLET to Opioid receptor delta 1 in rat brain membranes; format: cell membranes

Compound | IC50 [1] | Ki [2] [nM] | IC50 (Mu-type opioid receptor [3]) [nM] | Ki (Mu-type opioid receptor [4]) [nM] | IC50 (Mus musculus [5]; Mus musculus) [nM] | dose (Mus musculus [6]) [pmol/mouse] | IC50 (Mus musculus [7]; Mus musculus) [nM] | IC50 (Mus musculus [5]) [nM] | IC50 (Mus musculus [7]) [nM] | Ki [8] [nM]
CCN(C(=O)CNC(=O)[C@@H](C)NC(=O)[C@@H](N)Cc1ccc(O)cc1)C(C)CC(C)C (stereo partly specified) | 1800 nM | 3450 | 216 | 35.5 | – | – | – | – | – | –
CC(C)C[C@H](NC(=O)[C@H](Cc1ccccc1)NC(=O)CNC(=O)[C@@H](CO)NC(=O)[C@@H](N)Cc1ccc(O)cc1)C(=O)N[C@H](C(=O)O)[C@@H](C)O | – | 4.8 | 406 | – | 0.65 | 130 | 0.38 | – | – | –
CC(C)C[C@H](NC(=O)[C@H](Cc1ccccc1)NC(=O)CNC(=O)[C@H](NC(=O)[C@@H](N)Cc1ccc(O)cc1)[C@H](C)O)C(=O)N[C@@H](CO)C(=O)O | 0.25 nM | 4.18 | 99 | 41.9 | – | – | – | – | – | –
CC(C)C[C@H](NC(=O)[C@H](Cc1ccccc1)NC(=O)CNC(=O)[C@H](NC(=O)[C@@H](N)Cc1ccc(O)cc1)[C@H](C)O)C(=O)N[C@H](C(=O)O)[C@@H](C)O [listing 1 of 2 here] | 0.15 nM | – | 460 | 25.3 | – | – | – | 0.22 | 0.13 | –
CC(C)C[C@H](NC(=O)[C@H](Cc1ccccc1)NC(=O)CNC(=O)[C@H](NC(=O)[C@@H](N)Cc1ccc(O)cc1)[C@H](C)O)C(=O)N[C@H](C(=O)O)[C@@H](C)O [listing 2 of 2 here] | – | – | – | – | – | 50 | – | – | – | –
CC(C)C[C@H](NC(=O)[C@H](CC(C)C)NC(=O)[C@H](Cc1ccccc1)NC(=O)CNC(=O)[C@H](NC(=O)[C@@H](N)Cc1ccc(O)cc1)[C@H](C)O)C(=O)O | 0.41 nM | 2.65 | 260 | 38 | – | – | – | – | – | –
CC(C)CC(C)NC(=O)CNC(=O)[C@H](C)NC(=O)[C@@H](N)Cc1ccc(O)cc1 (stereo partly specified) | >= 50000 nM | – | ≥ 50000 | – | – | – | – | – | – | –
CC(C)CC(C)NC(=O)CNC(=O)[C@@H](CO)NC(=O)[C@@H](N)Cc1ccc(O)cc1 (stereo partly specified) | 990 nM | 1370 | 718 | 43 | – | – | – | – | – | –
CC(C)CC(C)NC(=O)CNC(=O)[C@@H](COC(C)(C)C)NC(=O)[C@@H](N)Cc1ccc(O)cc1 (stereo partly specified) | 105 nM | 39 | 111 | 13.7 | – | – | – | – | – | –
CC(C)C[C@H](NC(=O)[C@H](Cc1ccccc1)NC(=O)CNC(=O)[C@H](NC(=O)[C@@H](N)Cc1ccc(O)cc1)[C@H](C)O)C(=O)N1C[C@H](O)C[C@H]1C(=O)O | 1.1 nM | 7.6 | 88 | 43.8 | – | 252 | – | – | – | –
CC(C)CCNC(=O)CNC(=O)[C@@H](C)NC(=O)[C@@H](N)Cc1ccc(O)cc1 | 3410 nM | 1020 | 323 | 10 | – | – | – | – | – | –
CC(C)C[C@H](NC(=O)[C@H](CC(C)C)NC(=O)[C@H](Cc1ccccc1)NC(=O)CNC(=O)[C@@H](CO)NC(=O)[C@@H](N)Cc1ccc(O)cc1)C(=O)O | 2.45 nM | 9.12 | 257 | 158 | – | 610 | – | – | – | –
CSCC[C@@H](NC(=O)[C@@H](N)Cc1ccc(O)cc1)C(=O)NCC(=O)NCCC(C)C | 733 nM | 600 | 154 | 15 | – | – | – | – | – | –
CC(C)CC(C)NC(=O)CNC(=O)C(C)(C)NC(=O)[C@@H](N)Cc1ccc(O)cc1 (stereo partly specified) | 4720 nM | 6880 | 1850 | 171 | – | – | – | – | – | –
CC(C)C[C@@H](C(=O)N[C@H](C(=O)O)[C@@H](C)O)N(C)C(=O)[C@H](Cc1ccccc1)NC(=O)CNC(=O)[C@H](NC(=O)[C@@H](N)Cc1ccc(O)cc1)[C@H](C)O | 1.33 nM | 30.7 | 224 | 157 | – | – | – | – | – | –
CC(C)C[C@@H](C(=O)NCCO)N(C)C(=O)CNC(=O)[C@@H](C)NC(=O)[C@@H](N)Cc1ccc(O)cc1 | 3180 nM | 3810 | 379 | 116 | – | – | – | – | – | –
CC(C)CC(C)NC(=O)CNC(=O)[C@@H](C)NC(=O)[C@@H](N)Cc1ccc(O)cc1 (stereo partly specified) | 1050 nM | 480 | 237 | 17 | – | – | – | – | – | –
CC[C@H](O)[C@H](NC(=O)[C@@H](N)Cc1ccc(O)cc1)C(=O)NCC(=O)N[C@@H](Cc1ccccc1)C(=O)N[C@@H](CC(C)C)C(=O)N[C@H](C(=O)O)[C@@H](C)O (H-Y[X1]GFLT-OH) | 0.05 nM | 2.2 | 21.3 | 16 | – | – | – | – | – | –
CC(C)C[C@H](NC(=O)[C@H](Cc1ccccc1)NC(=O)CNC(=O)NNC(=O)[C@@H](N)Cc1ccc(O)cc1)C(=O)N[C@H](C(=O)O)[C@@H](C)O (H-Y[azaGly]GFLT-OH) | 38 nM | 395 | 14000 | 9790 | – | – | – | – | – | –
CC(C)C[C@@H](NC(=O)[C@H](Cc1ccccc1)NC(=O)CNC(=O)[C@@H](C)NC(=O)[C@@H](N)Cc1ccc(O)cc1)C(=O)O [DADLE] | – | – | – | – | – | 12 | – | – | – | –
C[C@@H](NC(=O)[C@@H](N)Cc1ccc(O)cc1)C(=O)NCC(=O)N(C)[C@@H](Cc1ccccc1)C(=O)NCCO [DAMGO] | – | – | 11.5 | – | 2400 | 1 | 100 | – | – | 700
